Reference: ChEMBL document CHEMBL5303300, “EUbOPEN Chemogenomics Library - Multiplex” (2023)
Where “and” joins values, the source holds several entries; their conditions need not be identical. Equal entries are not always repeated.

System: Fibroblast
Assay: Multiplex assay against human fibroblast
Assay type: toxicity, cell-based
Conditions: number of replicates 2
Procedure, shortened: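 Four dyes were applied at seeding to live cells: Hoechst33342, BioTracker Green Microtubule Cytoskeleton Dye, MitoTracker Red and Annexin V Alexa Fluor 680. Imaging after compound addition used a CQ1 microscope at 37°C and 5% CO2. CellPathfinder machine-learning gating then sorted cells into Hoechst high-intensity objects or normal cells, normal cells into healthy, pyknosed or fragmented nuclei, and pyknosed cells into mitotic or apoptotic, with tubulin, mitochondrial-mass and membrane-permeability phenotypes given as per cents of healthy-nucleus cells.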

[1] = 12 h, 1 µM, compound concentration 1 uM
[2] = 12 h, 10 µM, compound concentration 10 uM
[3] = 24 h, 1 µM, compound concentration 1 uM
[4] = 24 h, 10 µM, compound concentration 10 uM
[5] = 48 h, 1 µM, compound concentration 1 uM
[6] = 48 h, 10 µM, compound concentration 10 uM

## CN(C)CCN(Cc1ccc(-c2ccc(CNCCc3ccccc3)cc2)cc1)C(=O)CCC1CCCC1.Cl.Cl
[1]
  Population Apoptotic (%): 25% and 30%
  Population Fragmented Nuclei (%): 20% and 26%
  Population Healthy Nuclei (%): 56% and 57%
  Population Hoechst High Intensity Objects (%): 0%
  Population Membrane Permeable-Phenotype (%): 3% and 4%
  Population Mitochondria Different-Phenotype (%): 11% and 14%
  Population Mitotic Cells (%): 74% and 69%
  Population Normal (%): 100% and 99%
  Population Pyknosed Nuclei (%): 22% and 16%
  Population Tubulin-Different-Phenotype (%): 68% and 55%
  Total Cell Count: 254 and 325
[2]
  Population Apoptotic (%): 84% and 86%
  Population Fragmented Nuclei (%): 4% and 8%
  Population Healthy Nuclei (%): 3% and 1%
  Population Hoechst High Intensity Objects (%): 2% and 0%
  Population Mitotic Cells (%): 15% and 13%
  Population Normal (%): 97% and 99%
  Population Pyknosed Nuclei (%): 92% and 90%
  Population Tubulin-Different-Phenotype (%): 50% and 100%
  Total Cell Count: 199 and 160
[3]
  Population Apoptotic (%): 55% and 66%
  Population Fragmented Nuclei (%): 13% and 19%
  Population Healthy Nuclei (%): 67% and 68%
  Population Hoechst High Intensity Objects (%): 0%
  Population Membrane Permeable-Phenotype (%): 3% and 1%
  Population Mitochondria Different-Phenotype (%): 23% and 29%
  Population Mitotic Cells (%): 44% and 33%
  Population Normal (%): 99%
  Population Pyknosed Nuclei (%): 18% and 11%
  Population Tubulin-Different-Phenotype (%): 72% and 60%
  Total Cell Count: 239 and 294
[4]
  Population Apoptotic (%): 87% and 90%
  Population Fragmented Nuclei (%): 6% and 12%
  Population Healthy Nuclei (%): 1%
  Population Hoechst High Intensity Objects (%): 1%
  Population Membrane Permeable-Phenotype (%): 33%
  Population Mitotic Cells (%): 12% and 9%
  Population Normal (%): 98%
  Population Pyknosed Nuclei (%): 92% and 85%
  Total Cell Count: 199 and 156
[5]
  Population Apoptotic (%): 86% and 65%
  Population Fragmented Nuclei (%): 19% and 27%
  Population Healthy Nuclei (%): 74% and 66%
  Population Hoechst High Intensity Objects (%): 0%
  Population Membrane Permeable-Phenotype (%): 1%
  Population Mitochondria Different-Phenotype (%): 9% and 11%
  Population Mitotic Cells (%): 13% and 35%
  Population Normal (%): 100%
  Population Pyknosed Nuclei (%): 5% and 6%
  Population Tubulin-Different-Phenotype (%): 41% and 38%
  Total Cell Count: 255 and 321
[6]
  Population Apoptotic (%): 83% and 93%
  Population Fragmented Nuclei (%): 12% and 22%
  Population Healthy Nuclei (%): 6% and 13%
  Population Hoechst High Intensity Objects (%): 0%
  Population Membrane Permeable-Phenotype (%): 8% and 14%
  Population Mitochondria Different-Phenotype (%): 41% and 19%
  Population Mitotic Cells (%): 16% and 7%
  Population Normal (%): 100%
  Population Pyknosed Nuclei (%): 81% and 63%
  Population Tubulin-Different-Phenotype (%): 50% and 76%
  Total Cell Count: 200 and 157

## COCCN1CCN(CCn2ccc(Nc3ncc4c(n3)-c3c(nn(C)c3-c3ccccc3)C[C@H]4C)n2)CC1
[1]
  Population Apoptotic (%): 48% and 20%
  Population Fragmented Nuclei (%): 9% and 8%
  Population Healthy Nuclei (%): 73% and 72%
  Population Hoechst High Intensity Objects (%): 0%
  Population Membrane Permeable-Phenotype (%): 4% and 8%
  Population Mitochondria Different-Phenotype (%): 0% and 1%
  Population Mitotic Cells (%): 51% and 79%
  Population Normal (%): 100%
  Population Pyknosed Nuclei (%): 16% and 19%
  Population Tubulin-Different-Phenotype (%): 16% and 12%
  Total Cell Count: 202 and 275
[2]
  Population Apoptotic (%): 32% and 46%
  Population Fragmented Nuclei (%): 13% and 20%
  Population Healthy Nuclei (%): 57% and 61%
  Population Hoechst High Intensity Objects (%): 0%
  Population Membrane Permeable-Phenotype (%): 12% and 5%
  Population Mitochondria Different-Phenotype (%): 2%
  Population Mitotic Cells (%): 67% and 53%
  Population Normal (%): 99%
  Population Pyknosed Nuclei (%): 29% and 18%
  Population Tubulin-Different-Phenotype (%): 58% and 32%
  Total Cell Count: 222 and 175
[3]
  Population Apoptotic (%): 51% and 44%
  Population Fragmented Nuclei (%): 10% and 11%
  Population Healthy Nuclei (%): 72% and 69%
  Population Hoechst High Intensity Objects (%): 0%
  Population Membrane Permeable-Phenotype (%): 5% and 4%
  Population Mitochondria Different-Phenotype (%): 0%
  Population Mitotic Cells (%): 48% and 55%
  Population Normal (%): 99%
  Population Pyknosed Nuclei (%): 16% and 19%
  Population Tubulin-Different-Phenotype (%): 14% and 10%
  Total Cell Count: 188 and 271
[4]
  Population Apoptotic (%): 57% and 51%
  Population Fragmented Nuclei (%): 13% and 16%
  Population Healthy Nuclei (%): 59% and 64%
  Population Hoechst High Intensity Objects (%): 1% and 0%
  Population Membrane Permeable-Phenotype (%): 7% and 3%
  Population Mitochondria Different-Phenotype (%): 4% and 5%
  Population Mitotic Cells (%): 42% and 48%
  Population Normal (%): 98% and 100%
  Population Pyknosed Nuclei (%): 27% and 19%
  Population Tubulin-Different-Phenotype (%): 53% and 29%
  Total Cell Count: 201 and 173
[5]
  Population Apoptotic (%): 52% and 60%
  Population Fragmented Nuclei (%): 10% and 12%
  Population Healthy Nuclei (%): 74% and 72%
  Population Hoechst High Intensity Objects (%): 0%
  Population Membrane Permeable-Phenotype (%): 6% and 4%
  Population Mitochondria Different-Phenotype (%): 0%
  Population Mitotic Cells (%): 48% and 39%
  Population Normal (%): 100% and 99%
  Population Pyknosed Nuclei (%): 14% and 15%
  Population Tubulin-Different-Phenotype (%): 12% and 6%
  Total Cell Count: 171 and 271
[6]
  Population Apoptotic (%): 63% and 46%
  Population Fragmented Nuclei (%): 16% and 15%
  Population Healthy Nuclei (%): 65% and 66%
  Population Hoechst High Intensity Objects (%): 0%
  Population Membrane Permeable-Phenotype (%): 8% and 6%
  Population Mitochondria Different-Phenotype (%): 3% and 8%
  Population Mitotic Cells (%): 36% and 53%
  Population Normal (%): 99%
  Population Pyknosed Nuclei (%): 18% and 17%
  Population Tubulin-Different-Phenotype (%): 43% and 17%
  Total Cell Count: 201 and 161
